The IC50 is the concentration at which inhibition is half-maximal.

This passage reports IC50 and inhibition results from ChEMBL document CHEMBL3826943, “Design, synthesis and evaluation of 6-aryl-indenoisoquinolone derivatives dual targeting ERα and VEGFR-2 as anti-breast cancer agents” (Eur J Med Chem, 2016).

The subject of test [1] is HUVEC. The test is described as follows: Antiangiogenic activity in HUVEC assessed as inhibition of cell proliferation incubated for 48 hrs by MTT assay. Type of test: functional, cell-based. Conditions: Homo sapiens. In short, it runs like this: (§1)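 Cells kept in RPMI1640 with 10% FBS, penicillin/streptomycin, 37 °C, 5% CO2. Seeded at 1×10^5/mL, allowed 24 h, then exposed to compound at 1×10^-4, 1×10^-5, 1×10^-6 and 1×10^-7 mol/L for 48 h; controls got medium with 1% DMSO. MTT added for 4 h in the dark, formazan dissolved in DMSO, absorbance at 490 nm used for IC50.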

In test [2] the target is T1, Vascular endothelial growth factor receptor 2 (Homo sapiens, UniProt P35968).
T1 sequence (P35968 whole entry): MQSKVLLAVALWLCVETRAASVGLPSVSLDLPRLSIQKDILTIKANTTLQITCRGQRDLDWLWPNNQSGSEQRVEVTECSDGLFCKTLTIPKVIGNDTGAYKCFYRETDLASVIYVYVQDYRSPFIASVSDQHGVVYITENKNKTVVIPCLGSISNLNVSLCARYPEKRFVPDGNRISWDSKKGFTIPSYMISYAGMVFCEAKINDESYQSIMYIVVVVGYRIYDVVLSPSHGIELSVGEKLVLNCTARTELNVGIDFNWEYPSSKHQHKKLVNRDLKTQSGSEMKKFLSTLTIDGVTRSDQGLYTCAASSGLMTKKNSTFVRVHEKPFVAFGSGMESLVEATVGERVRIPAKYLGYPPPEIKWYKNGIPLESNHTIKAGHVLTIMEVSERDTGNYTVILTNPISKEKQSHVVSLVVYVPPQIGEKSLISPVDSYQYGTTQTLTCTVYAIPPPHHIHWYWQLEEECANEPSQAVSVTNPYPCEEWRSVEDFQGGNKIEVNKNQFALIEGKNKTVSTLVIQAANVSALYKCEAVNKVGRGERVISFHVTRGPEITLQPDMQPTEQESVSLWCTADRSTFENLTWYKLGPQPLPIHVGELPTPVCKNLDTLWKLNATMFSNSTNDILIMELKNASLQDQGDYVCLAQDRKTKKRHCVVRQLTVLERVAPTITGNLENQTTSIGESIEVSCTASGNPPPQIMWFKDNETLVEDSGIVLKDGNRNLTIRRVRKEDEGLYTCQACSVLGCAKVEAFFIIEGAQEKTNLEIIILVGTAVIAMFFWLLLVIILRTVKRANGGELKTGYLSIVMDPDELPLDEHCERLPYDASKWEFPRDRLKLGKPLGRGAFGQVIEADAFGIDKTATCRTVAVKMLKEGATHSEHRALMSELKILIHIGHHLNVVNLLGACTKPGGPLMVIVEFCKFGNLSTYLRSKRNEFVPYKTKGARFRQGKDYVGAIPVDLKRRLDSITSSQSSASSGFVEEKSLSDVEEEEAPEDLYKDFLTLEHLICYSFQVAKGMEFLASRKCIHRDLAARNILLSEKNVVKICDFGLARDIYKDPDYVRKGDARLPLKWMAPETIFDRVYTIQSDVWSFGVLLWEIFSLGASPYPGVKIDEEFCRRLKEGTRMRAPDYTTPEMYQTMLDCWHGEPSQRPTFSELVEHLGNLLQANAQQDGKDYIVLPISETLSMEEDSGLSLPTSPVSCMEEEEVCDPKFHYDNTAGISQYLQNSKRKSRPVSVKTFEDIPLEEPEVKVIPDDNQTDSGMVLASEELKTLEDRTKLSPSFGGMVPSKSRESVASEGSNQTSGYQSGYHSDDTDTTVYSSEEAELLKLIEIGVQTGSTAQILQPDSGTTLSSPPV
Test [3] relates to MCF7. As to the kind of experiment: Antiproliferative activity against human MCF7 cells incubated for 48 hrs by MTT assay. Type of test: functional, cell-based. Conditions: MCF7, 48 h. In short, it runs like this:
as §1
(Tetrazolium dyes change colour on reduction, which living cells bring about.)

Test [4] deals with T2, Estrogen receptor (Homo sapiens, UniProt P03372).
T2 sequence (P03372 whole entry): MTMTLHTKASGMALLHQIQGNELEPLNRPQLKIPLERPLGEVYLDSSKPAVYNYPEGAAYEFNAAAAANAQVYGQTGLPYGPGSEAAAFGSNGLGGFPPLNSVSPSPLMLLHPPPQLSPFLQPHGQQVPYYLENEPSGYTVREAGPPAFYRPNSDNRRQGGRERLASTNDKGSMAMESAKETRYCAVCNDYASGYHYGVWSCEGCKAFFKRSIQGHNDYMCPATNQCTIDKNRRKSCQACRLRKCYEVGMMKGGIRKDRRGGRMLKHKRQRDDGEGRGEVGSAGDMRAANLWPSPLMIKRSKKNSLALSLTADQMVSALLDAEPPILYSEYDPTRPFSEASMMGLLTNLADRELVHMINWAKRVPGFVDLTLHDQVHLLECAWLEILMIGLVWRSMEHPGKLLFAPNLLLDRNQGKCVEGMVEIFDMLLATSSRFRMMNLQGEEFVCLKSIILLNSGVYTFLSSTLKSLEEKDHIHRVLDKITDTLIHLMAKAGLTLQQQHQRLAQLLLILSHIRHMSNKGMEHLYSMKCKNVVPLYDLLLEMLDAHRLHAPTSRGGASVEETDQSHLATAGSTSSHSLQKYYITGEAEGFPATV
The test is described as follows: Displacement of fluorescein-labeled estrogen ligand from recombinant ER-alpha (unknown origin) incubated for 2 hrs by fluorescence polarization assay.

Test [5] relates to MDA-MB-231. The test is described as follows: Antiproliferative activity against human MDA-MB-231 cells incubated for 48 hrs by MTT assay. Conditions: MDA-MB-231, 48 h. The class given is functional, cell-based. The gist of the method: as §1
Test [6] deals with Ishikawa. As to the kind of experiment: Antiproliferative activity against human Ishikawa cells incubated for 48 hrs by MTT assay. The class given is functional, cell-based. The gist of the method: as §1
Test [7] deals with T1, Vascular endothelial growth factor receptor 2. Conditions: HUVEC, at 1 µM.
Test [8] shares this target. The settings on record: MCF7, at 1 µM.
Test [9] has the same target. The test is described as follows: Inhibition of VEGFR2 in human MCF7 cells assessed as reduction in expression of phosphorylated VEGFR2 at 0.25 to 1 uM incubated for 24 hrs by Western blot analysis. The class given is cell-based. In short, it runs like this: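 MCF-7 cells treated 24 h, lysed on ice, protein quantified by BCA, equal loads separated on 12% SDS-PAGE and blotted to PVDF. Probed for p-VEGFR-2 and total VEGFR-2 overnight at 4 °C, HRP secondary 1 h at 37 °C, chemiluminescence on film. VEGFR-2 phosphorylation rate by densitometry, mean ± SD (n=3).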
On the technique in general: A western blot detects proteins with antibodies after separation by electrophoresis.

For test [10] the target is unchanged. The test is described as follows: Inhibition of VEGFR2 in HUVEC assessed as reduction in expression of phosphorylated VEGFR2 incubated for 24 hrs by Western blot analysis. Type of test: cell-based. In short, it runs like this:
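HUVEC treated 24 h, washed with PBS, lysed on ice in Tris/SDS/glycerol/β-mercaptoethanol buffer. Protein measured by BCA, equal amounts run on 12% SDS-PAGE, semi-dry transfer to PVDF. Primary antibodies (p-VEGFR-2, VEGFR-2) overnight at 4 °C, HRP secondary 1 h at 37 °C, ECL detection. Phosphorylation rate by densitometry, mean ± SD, n=3.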

For test [11] the target is unchanged. The settings on record: MCF7, at 1 µM. This is another data set of the same source.

Active and inactive are the calls of the source. The rule behind the calls is not given here.

As for `O=C1c2cc(O)ccc2-c2c1c1ccc(O)cc1c(=O)n2-c1ccc(OCCN2CCCCC2)cc1`, the IC50 was 1.3 µM in test [1]; 0.25 µM in test [2] (read-out: IC50); 1.1 µM in test [3]; 3.4 µM in test [4]; 0.8 µM in test [5]; 4.3 µM in test [6].
With `COc1ccc2c(c1)C(=O)c1c-2n(-c2ccc(OCCCN3CCCCC3)cc2)c(=O)c2cc(OC)ccc12`, the concentration for half-maximal inhibition (IC50) in test [1] is more than 100 µM; in test [2], “Not Active”; in test [3] it was 7.8 µM; in test [4], 38.3 µM; in test [5], 21.7 µM; in [6], 4.5 µM.
With `COc1ccc2c(c1)C(=O)c1c-2n(-c2ccc(OCCCN3CCOCC3)cc2)c(=O)c2cc(OC)ccc12`, the IC50 in [1] was more than 100 µM; in [2], “Not Active”; in test [3], more than 100 µM; in [4] it was more than 100 µM; in test [5], more than 100 µM; in [6], more than 100 µM.
Turning to `COc1ccc2c(c1)C(=O)c1c-2n(-c2ccc(OCCN3CCN(C)CC3)cc2)c(=O)c2cc(OC)ccc12`, the IC50 in test [1] was 12 µM; in [2], “Not Active”; in test [3], 1.1 µM; in [4] it was 23.3 µM; in [5], more than 100 µM; in test [6], 10.9 µM.
As to `CC/C(=C(\c1ccccc1)c1ccc(OCCN(C)C)cc1)c1ccccc1` [TAMOXIFEN], the figures for the IC50 in test [3], in [5] and in test [6] were 5.3 µM, 13.9 µM and 6 µM, respectively.
As for `COc1ccc2c(c1)C(=O)c1c-2n(-c2ccc(OCCCN3CCN(C)CC3)cc2)c(=O)c2cc(OC)ccc12`, the IC50 in test [1] is more than 100 µM; in test [2], “Not Active”; in test [3], more than 100 µM; in [4], 35.2 µM; in test [5] it was more than 100 µM; in test [6] it was more than 100 µM.
Regarding `CN1CCN(CCOc2ccc(-n3c4c(c5ccc(O)cc5c3=O)C(=O)c3cc(O)ccc3-4)cc2)CC1`, the IC50 is 1.1 µM in [1]; “Not Active” in test [2]; 2.5 µM in test [3]; 10.6 µM in test [4]; 4.1 µM in [5]; 6.1 µM in test [6].
Consider `O=C1c2cc(O)ccc2-c2c1c1ccc(O)cc1c(=O)n2-c1ccc(OCCN2CCOCC2)cc1`, for which the IC50 in [1] was more than 100 µM; in test [2], “Not Active”; in test [3], more than 100 µM; in [4], 19.8 µM; in test [5], more than 100 µM; in test [6], more than 100 µM.
As to `CCN(CC)CCNC(=O)c1c(C)[nH]c(/C=C2\C(=O)Nc3ccc(F)cc32)c1C` [SUNITINIB], the IC50 in test [1] amounted to 0.8 µM.
As for `COc1ccc2c(c1)C(=O)c1c-2n(-c2ccc(OCCN3CCCC3)cc2)c(=O)c2cc(OC)ccc12`, the IC50 in [1] is more than 100 µM; in test [2], “Not Active”; in [3] it was 0.7 µM; in [4] it was 17.7 µM; in test [5], 0.7 µM; in test [6], 8.7 µM.
Regarding `COc1ccc2c(c1)C(=O)c1c-2n(-c2ccc(OCCN3CCCCC3)cc2)c(=O)c2cc(OC)ccc12`, the IC50 in [1] is more than 100 µM; in test [2], “Not Active”; in test [3] it was 0.3 µM; in test [4], 24.9 µM; in test [5], 2.8 µM; in test [6] it was 9.6 µM.
`COc1ccc2c(c1)C(=O)c1c-2n(-c2ccc(OCCCN(C)C)cc2)c(=O)c2cc(OC)ccc12`: the IC50 was 25 µM in test [1]; “Not Active” in test [2]; 1.4 µM in [3]; 39.4 µM in [4]; 0.6 µM in test [5]; 9.6 µM in test [6].
With `COc1ccc2c(c1)C(=O)c1c-2n(-c2ccc(OCCCN3CCCC3)cc2)c(=O)c2cc(OC)ccc12`, the IC50 is 5.1 µM in [1]; “Not Active” in [2]; 3.2 µM in test [3]; 40.3 µM in test [4]; 3 µM in [5]; 12.8 µM in test [6].
For `CN(C)CCOc1ccc(-n2c3c(c4ccc(O)cc4c2=O)C(=O)c2cc(O)ccc2-3)cc1`, the concentration for half-maximal inhibition (IC50) came to 4.6 µM in [1]; 0.33 µM in test [2] (read-out: IC50); 3.8 µM in test [3]; 7.6 µM in test [4]; 3.3 µM in test [5]; 5.1 µM in [6].
With `O=C1c2cc(O)ccc2-c2c1c1ccc(O)cc1c(=O)n2-c1ccc(OCCN2CCCC2)cc1`, the IC50 in test [1] was 0.8 µM; in [2] (read-out: IC50), 0.099 µM; in test [3], 1.2 µM; in [4], 7.2 µM; in test [5] it was 0.5 µM; in test [6], 8.2 µM. The inhibition entry in test [7], in [8], in test [9] and in test [11] was “Active” each time. Also, the inhibition entry in test [10] is “Dose-dependent effect”.
On to `CCN(CC)CCCOc1ccc(-n2c3c(c4ccc(OC)cc4c2=O)C(=O)c2cc(OC)ccc2-3)cc1`, for which the IC50 was 16 µM in test [1]; “Not Active” in test [2]; 2.3 µM in test [3]; 39.8 µM in test [4]; 1.5 µM in [5]; 4.1 µM in [6].
As to `CCN(CC)CCOc1ccc(-n2c3c(c4ccc(OC)cc4c2=O)C(=O)c2cc(OC)ccc2-3)cc1`, the IC50 in [1] worked out at 11.4 µM; in test [2] (read-out: IC50), 1.03 µM; in test [3] it was 0.7 µM; in test [4], 18.7 µM; in [5], 1.3 µM; in test [6], 6.7 µM.
Regarding `COc1ccc2c(c1)C(=O)c1c-2n(-c2ccc(OCCN3CCOCC3)cc2)c(=O)c2cc(OC)ccc12`, the IC50 in test [1] was more than 100 µM; in test [2], “Not Active”; in test [3], more than 100 µM; in test [4] it was more than 100 µM; in test [5], more than 100 µM; in test [6], more than 100 µM.
With `COc1ccc2c(c1)C(=O)c1c-2n(-c2ccc(OCCN(C)C)cc2)c(=O)c2cc(OC)ccc12`, the IC50 in test [1] worked out at 35.6 µM; in [2] (read-out: IC50), 3.9 µM; in test [3], 1.1 µM; in test [4] it was 24.4 µM; in test [5], 1.1 µM; in test [6], 10.6 µM.
In the case of `CCN(CC)CCOc1ccc(-n2c3c(c4ccc(O)cc4c2=O)C(=O)c2cc(O)ccc2-3)cc1`, the IC50 in test [1] stood at 1.8 µM; in test [2] (read-out: IC50) it was 0.12 µM; in test [3], 0.8 µM; in test [4], 6.7 µM; in [5], 1 µM; in test [6] it was 4 µM.
